High-throughput results from PubChem.
ALR inh: inhibitors of human ALR sulfhydryl oxidase, primary screen, biochemical, H2O2 detection, HRP-luminol luminescence, single point | purified ALR, DTT oxidation | inhibition, % (no concentration beside the values) | 290,000 tested, 3.8% active;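 active = mean replicate inhibition above about 79%, with every replicate also reaching it, limit read from the data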
Target sequence (P55789 whole entry, looked up): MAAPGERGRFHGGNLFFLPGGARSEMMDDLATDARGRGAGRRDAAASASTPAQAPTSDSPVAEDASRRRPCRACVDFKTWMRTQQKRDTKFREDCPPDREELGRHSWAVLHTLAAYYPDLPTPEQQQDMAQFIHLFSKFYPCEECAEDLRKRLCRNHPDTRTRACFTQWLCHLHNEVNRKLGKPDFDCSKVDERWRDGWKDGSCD
T cell modulator: modulators of CD8 T cell-vesicle binding, primary screen, mouse 2C CD8+ T cells, flow cytometry; 330,000 tested, 0.068% active; response (vesicle binding), % at 7 µM; 2C CD8+ T cell-vesicle binding; stronger effect = lower value;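 active = response, share of CD8 T cells binding vesicles, and their 90th percentile fluorescence all below set limits, cut at about 80% in these data, passing the limit was not always enough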;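 note: values below 100% mean blocked vesicle binding to the CD8+ T cells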
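material = purified 2C TCR transgenic mouse naive CD8+ T cells | controls = Unloaded micro-vesicles (low), QL9 vesicles with 0.7% DMSO (high) | detection = cytometric PE anti-B7-1 and Alexa647 anti-CD8 signals after 1% paraformaldehyde fixation | incubation = binding step 1.5 h, 37 °C, antibody labelling 20 min, ice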
N-glyco inh: increase of ERlucT glycosylation luciferase signal, primary screen, N-linked glycosylation inhibitor project, D54 ERlucT cells, luminescence, set 2. reporter increase, % at 12.5 µM. AID 588692, 2011. 360,000 tested, 0.23% active. D54 ERlucT glycosylation luciferase reporter, 24 h; percent of 100 nM tunicamycin response;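 active = mean luciferase reporter signal, scaled so untreated is 0 and the glycosylation-blocking control 100, at or above a set limit in every replicate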;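 note: luciferase carries N-glycosylation sites so blocking glycosylation raises the light; 0% = median of neutral control wells and 100% = median of 100 nM tunicamycin wells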
Starred values were filed as active, the others as inactive. This excerpt belongs to a sample that is enriched for hits.

Screening CCOC(=O)c1[nH]c(C)c(C(=O)Nc2ccccc2C)c1C returned ALR inh -7.8, T cell modulator 927.9 and N-glyco inh 18.5.
COC(=O)CN1C(=O)C(O)(CC(=O)c2ccc(C)cc2)c2cc(Br)ccc21 (stereo not given) was read as ALR inh -34.7, T cell modulator 453.8 and N-glyco inh -1.3.
Nc1ccccc1C(=O)C[C@H](N)C(=O)O was read as N-glyco inh 2.1.
O=C(c1ccccc1)c1ccc2ccccc2c1 was read as N-glyco inh -0.5.
`CN(C)c1ccc(N=Nc2ccc(S(N)(=O)=O)cc2)cc1` gave ALR inh -14.5, T cell modulator 493.3 and N-glyco inh -5.0.
For Cc1ccc(C(=O)CC(SCC(=O)O)c2ccc([N+](=O)[O-])cc2)cc1 (stereo not given) the results were ALR inh 98.6*, T cell modulator 316.3 and N-glyco inh 12.9.
`CCN1CCN(CCC2Oc3cc([N+](=O)[O-])ccc3NC2=O)CC1` (stereo not given) gave ALR inh 3.2, T cell modulator 333.3 and N-glyco inh 1.1.
S=c1[nH]nc(-c2cc3c(s2)-c2ccccc2CC3)o1 was read as ALR inh 96.9*, T cell modulator 641.1 and N-glyco inh 3.1.
Cc1nnc2n(c1=O)C(CS(=O)(=O)c1ccc3ccccc3c1)CS2 (stereo not given) was read as ALR inh -8.6, T cell modulator inactive and N-glyco inh -0.1.
For c1ccc(COc2ccc(-c3cc4nc(NCCOc5ccccc5)ccn4n3)cc2)cc1 the results were N-glyco inh -2.6.
`O=C(/C=C/c1cccs1)Nc1sc2c(c1C(=O)O)CCCC2` gave ALR inh 88.2*, T cell modulator 225.9 and N-glyco inh -0.5.
CN1[C@@H]2CCC[C@H]1CC(NC(=O)c1nn(C)c3ccccc13)C2 (stereo not given in full) was read as ALR inh 2.8, T cell modulator 589.6 and N-glyco inh -0.2.
Screening Cn1cc(/C=N/NC(=O)c2cc3cc(Br)ccc3o2)c2ccccc21 returned ALR inh -7.6, T cell modulator 309.1 and N-glyco inh -0.7.
Screening Cc1ccc(CN2CCSc3ccc(C(=O)NCc4cccnc4)cc32)cc1 returned ALR inh 45.4, T cell modulator 301.1 and N-glyco inh 0.0.
Screening O=C1CC(c2nc3ccccc3[nH]2)CN1Cc1ccccc1 (stereo not given) returned ALR inh -8.7, T cell modulator 46.8* and N-glyco inh -0.3.
For CC1CCN(CC(O)CN2c3ccccc3Sc3ccccc32)CC1 (stereo not given) the results were ALR inh inconclusive, T cell modulator 221.7 and N-glyco inh -1.0.
For O=C(CCn1cnc2ncccc2c1=O)N1CCN(c2cccc(Cl)c2)CC1 the results were ALR inh 36.3, T cell modulator 352.2 and N-glyco inh 0.4.
Screening Cc1nc2ccc(-c3ccccc3)cc2o1 returned ALR inh 96.1*, T cell modulator 190.3 and N-glyco inh 2.0.
Screening CC1Cc2ccccc2N1C(=O)c1ccc2snnc2c1 (stereo not given) returned ALR inh -1.7, T cell modulator 725.5 and N-glyco inh -1.3.
`CC1=C(C(=O)OCC(C)C)C2(O)C(=O)c3ccccc3C2(O)N1` (stereo not given) gave ALR inh 8.1, T cell modulator 554.7 and N-glyco inh 4.3.
`COc1ccc(-c2[nH]c(-c3ccccc3)nc2SCC(=O)Nc2nccs2)cc1` gave ALR inh 98.3*, T cell modulator 523.3 and N-glyco inh 1.6.
COc1cccc(C(=O)O[C@@H]2[C@H](Cc3ccccc3)NS(=O)(=O)[C@H]3C[C@@H]4C=C[C@]23O4)c1 was read as ALR inh 3.4, T cell modulator 252.4 and N-glyco inh -2.4.
`O=C(c1cc(F)c(F)c(F)c1F)N1CCN(C(=O)C2CCCO2)CC1` (stereo not given) gave ALR inh -3.3, T cell modulator 407.9 and N-glyco inh 0.8.
Screening O=C(CN1CCCc2ccccc21)NC(=O)NCc1ccccc1 returned ALR inh 27.4, T cell modulator 91.8 and N-glyco inh -1.4.
For O=C(CSc1nc2ccccc2[nH]1)Nc1nc(-c2cccc(Br)c2)cs1 the results were ALR inh 33.6, T cell modulator 315.1 and N-glyco inh 3.0.
For Oc1ccc(Nc2nc(-c3ccccc3O)nc3ccccc23)cc1 the results were ALR inh 49.7, T cell modulator 216.7 and N-glyco inh -0.1.
For COc1ccc(NC(=O)CSc2nn3c(=O)c(C)nnc3s2)cc1 the results were ALR inh 65.0, T cell modulator 786.7 and N-glyco inh -1.2.
COC(=O)CC(CP(=O)(O)CN(C)C=O)C(=O)OC (stereo not given) was read as ALR inh -1.7, T cell modulator 100.9 and N-glyco inh 2.4.
For O=C(O)CCN1C(=O)/C(=C2\C(=O)N(Cc3ccccc3Cl)c3ccccc32)SC1=S the results were ALR inh -11.8, T cell modulator 170.0 and N-glyco inh 4.6.
`CCOC(=O)C(=O)Nc1nccs1` gave T cell modulator 142.4 and N-glyco inh 3.0.
For Cc1ccc(C)c(-c2nc3ccc(N)cc3[nH]2)c1 the results were ALR inh 99.3*, T cell modulator 318.0 and N-glyco inh 1.2.
For COc1ccc(-n2c(SCC(=O)Nc3ccccc3)nnc2-c2ccoc2C)cc1 the results were ALR inh 95.7*, T cell modulator 493.4 and N-glyco inh -1.8.
Screening Cc1ccc(-c2nc(CS(=O)CC(=O)NCc3ccc(F)cc3)c(C)o2)cc1 (stereo not given) returned ALR inh 98.8*, T cell modulator 381.8 and N-glyco inh 2.6.
Screening O=C1c2cc(O)c(O)cc2S(=O)(=O)C1c1ccccc1 (stereo not given) returned ALR inh 99.0*, T cell modulator 766.0 and N-glyco inh -0.6.
For Cn1c(SCC(=O)c2ccccc2)ncc(C(=O)Nc2ccccc2)c1=O the results were ALR inh 97.9*, T cell modulator 335.4 and N-glyco inh 19.7.
Screening COc1cc(-c2nnc(SCC3(c4ccc(Br)cc4)OCCO3)o2)cc(OC)c1OC returned ALR inh -6.7, T cell modulator 162.6 and N-glyco inh 49.3*.
COc1cc2c(cc1OC)C(C)N(C(=O)Nc1ccc(F)cc1)CC2 (stereo not given) was read as T cell modulator 327.6 and N-glyco inh 15.5.
`C#CCOCCOCCOCCNc1nc(N2CCN(C(=O)[C@H](CO)n3cc([C@@H](N)C(C)C)nn3)CC2)nc(N2CCN(C(=O)[C@H](CO)n3cc([C@@H](N)C(C)C)nn3)CC2)n1` gave N-glyco inh 2.8.
Screening CCOC(=O)c1ccc(S(=O)(=O)Nc2cc(C(=O)O)ccc2Cl)cc1 returned ALR inh 98.9*, T cell modulator 566.1 and N-glyco inh 1.4.
COc1cccc(/C=C2/C(=O)NN(c3ccc(F)cc3)C2=O)c1 was read as ALR inh inconclusive, T cell modulator 175.1 and N-glyco inh 2.2.
Screening Cc1ccccc1Nc1nc(CSc2nnnn2-c2ccccc2)cs1 returned ALR inh 97.7*, T cell modulator 311.8 and N-glyco inh -1.0.
Screening Cc1cccc(OCCC(=O)Nc2ccc(N3CCOCC3)cc2N2CCOCC2)c1 returned T cell modulator 319.5 and N-glyco inh 0.8.
CN(CCNC(=O)C1(O)c2ccccc2NC(=O)N1c1ccccc1)Cc1ccccc1 (stereo not given) was read as ALR inh -4.8, T cell modulator 253.1 and N-glyco inh 1.5.
Cc1c(NC(=O)NCc2ccccc2)c(=O)n(-c2ccccc2)n1C was read as ALR inh -5.2, T cell modulator 468.1 and N-glyco inh 1.6.
For CCOC(=O)c1ccc(NC(=O)C2CC(=O)N=C(N)S2)cc1 (stereo not given) the results were ALR inh -28.9, T cell modulator 169.1 and N-glyco inh 1.0.
